KCNQ1 pot = human KCNQ1 channel potentiation or activation; CHO-K1 KCNQ1, thallium flux FluxOR fluorescence; stronger effect = higher value; B-score at 10 µM; actives 0.35% (n = 310,000); AID 2648;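 active means fluorescence ratio B-score, a plate-corrected score, at least three library SD, with initial intensity B-score within 5 SD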
Target sequence (P51787 whole entry, looked up): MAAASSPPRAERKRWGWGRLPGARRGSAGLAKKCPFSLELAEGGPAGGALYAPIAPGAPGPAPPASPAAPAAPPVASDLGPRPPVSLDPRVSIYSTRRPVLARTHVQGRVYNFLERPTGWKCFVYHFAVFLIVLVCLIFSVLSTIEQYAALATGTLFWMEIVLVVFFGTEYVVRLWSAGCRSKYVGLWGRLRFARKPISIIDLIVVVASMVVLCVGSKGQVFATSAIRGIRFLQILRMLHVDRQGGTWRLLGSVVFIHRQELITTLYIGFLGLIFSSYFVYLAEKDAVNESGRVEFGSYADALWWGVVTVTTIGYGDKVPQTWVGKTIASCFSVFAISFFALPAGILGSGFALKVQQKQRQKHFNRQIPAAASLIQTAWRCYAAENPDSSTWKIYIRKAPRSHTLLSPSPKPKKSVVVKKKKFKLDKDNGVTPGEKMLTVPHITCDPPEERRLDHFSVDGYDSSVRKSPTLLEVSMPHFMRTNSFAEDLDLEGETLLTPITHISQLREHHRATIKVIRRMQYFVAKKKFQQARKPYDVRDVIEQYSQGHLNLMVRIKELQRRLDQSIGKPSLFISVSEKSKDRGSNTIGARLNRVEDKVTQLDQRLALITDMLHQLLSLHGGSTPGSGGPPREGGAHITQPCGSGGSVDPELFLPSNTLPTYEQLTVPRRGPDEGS
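Assay system: stable KCNQ1 CHO-K1 line; medium: assay buffer, equal DMSO in all wells; timing: 90 min dye loading and 20 min compound exposure, both at room temperature; technique: kinetic FluxOR thallium fluorescence, 10-s 1-Hz baseline, 110-s post-stimulus read; read-out basis: B score of baseline-normalized fluorescence ratio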
hERG protect = compounds protecting human hERG from proarrhythmic drug block. Q12809. CHO-hERG, FluxOR thallium flux, dofetilide IC70 present. activation (rescue from dofetilide block), less the hit threshold, % at 10 µM. actives 0.51% (n = 310,000). AID 1511;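 active means activation above the mean of controls blocked by dofetilide plus 5 SD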;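 further: thallium influx through hERG after potassium depolarization seen as dye fluorescence rise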
KCNK3 inh = human KCNK3 channel inhibition, primary screen; O14649; CHO-KCNK3 thallium flux, FluxOR fluorescence; stronger effect = lower value; B-score at 10 µM; actives 0.84% (n = 340,000); AID 602410;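 active means B-score under library mean minus 4 SD, starting fluorescence ratio at most library mean plus 5 SD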;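 further: more negative B-score means stronger inhibition of thallium flux through KCNK3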
KCNK9 inh = human KCNK9 channel inhibition | HEK293 KCNK9, FluxOR thallium flux fluorescence; stronger effect = lower value | B-score at 10 µM | actives 1.2% (n = 310,000) | AID 488922;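 active means ratio B-score over 3 SD below the library mean, with starting fluorescence within 5 SD of its mean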;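 further: negative B-score means less thallium flux so channel inhibition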
KCNQ1 block = inhibitors of human KCNQ1 potassium channel; actives 1.3% (n = 310,000); CHO-K1 KCNQ1, FluxOR thallium flux fluorescence; stronger effect = higher value; AID 2642; B-score at 10 µM; P51787;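 active means compounds whose thallium flux B-score, printed positive for inhibition, exceeds three library SD while starting fluorescence stays within three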;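 further: channel opened by potassium depolarization with thallium stimulus after 20 min compound exposure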
Of the large screens only hits and unclear results are named; the others gave an inactive call. Hits are enriched below; roughly 3.1% of the tested compounds scored in any of these assays.

COc1ccc(-n2c(SCC(=O)N3CCCCC3)nnc2-c2cccnc2)cc1	hERG protect 6.4
CCCCN(CCCC)C1=Nc2ccccc2N/C1=C(/C#N)C(=O)OCC	KCNQ1 block 7
CCN(CC(=O)Nc1c(F)cccc1F)C(=O)c1ccc(C(F)(F)F)cc1	KCNK9 inh -7.9
CC(C)CCN1CCC(CN2C(=O)C(=O)NC[C@@H]2Cc2ccccc2)CC1	none (no result: KCNQ1 pot, hERG protect, KCNK9 inh, KCNQ1 block)
CN(CC(=O)Nc1ccccc1Br)C(=O)c1cc([N+](=O)[O-])ccc1N1CCOCC1	none
OC(CNCCc1ccc(Cl)cc1)COc1cc(Cl)ccc1Cl (stereo unspecified)	KCNQ1 block 9
COc1ccc(CN(C)C(=O)c2cccc(S(=O)(=O)N3CCc4ccccc43)c2)c(OC)c1	none (no result: KCNQ1 pot, hERG protect, KCNK9 inh, KCNQ1 block)
C[C@H](CO)N1C[C@H](C)[C@@H](CN(C)S(C)(=O)=O)Oc2ccc(NS(=O)(=O)c3cn(C)cn3)cc2C1=O	none (no result: KCNQ1 pot, hERG protect, KCNK9 inh, KCNQ1 block)
CC(Cl)C(=O)N1c2ccccc2CCc2ccccc21 (stereo unspecified)	none
Cn1cccc1/C=N/n1c(-c2ccc(Cl)cc2Cl)n[nH]c1=S	KCNQ1 pot 8
CC(C)C[C@H]1C(=O)N2CCC[C@H]2[C@]2(O)O[C@](NC(=O)[C@@H]3C=C4c5cccc6[nH]c(Br)c(c56)CC4N(C)C3)(C(C)C)C(=O)N12 (stereo partly specified)	KCNQ1 block 6
CC(=O)N/C(=C/c1ccc2c(c1)OCO2)C(=O)O	KCNQ1 pot 9
COc1ccc(OC)c2cc3ccccc3cc12	KCNK3 inh -12 (no result: KCNQ1 pot, hERG protect, KCNK9 inh, KCNQ1 block)
Cc1ccc(C)c2[nH]c(=O)c(CCNC(=O)c3ccco3)cc12	none
CCCCC/C=N\NC(=O)Cc1ccc([N+](=O)[O-])cc1	KCNQ1 pot 7
COC(=O)Nc1nn(-c2ccc(OC)cc2)c(=O)c(C#N)c1C	hERG protect 5.5
COc1ccccc1/C=C1\SC(=S)N(CCC(=O)NNC(=O)c2ccccc2O)C1=O	KCNQ1 block 6
O=C(O)CCSc1ncnc2sc(-c3ccccc3)cc12	KCNQ1 pot 14, hERG protect 6.6
COc1ccc(/C(O)=C/c2nc3ccc(C(=O)NCCc4cccc(C)c4)cc3[nH]c2=O)cc1OC	KCNK9 inh -8.03
CCC1CCCCN1Cc1ccc(OC)c(C)c1C (stereo unspecified)	hERG protect 5.3
Cc1ccn2c(CNCc3cnn(C)c3)c(C(=O)N3CCCCCC3)nc2c1	none
Cc1ccc(CNc2ncc(-c3ccc4c(c3)OCO4)n2C)cc1	none
O=C(Nc1cc2c(=O)n(-c3ccc(Oc4ccccc4)cc3)ccc2oc1=O)c1ccccc1	none
Cc1cc(C)c(OCC(=O)NCC2COc3ccccc3O2)c(C)c1 (stereo unspecified)	none (no result: KCNQ1 pot, hERG protect, KCNK9 inh, KCNQ1 block)
COc1ccc(/C=N/Nc2cc(C)nc(-n3nc(C)cc3C)n2)cc1	KCNK9 inh -6.7
Cc1ccc(-c2csc(NC(=O)CN3CCOCC3)n2)cc1	none
COc1ccccc1N(CC(=O)NCCSCc1ccc(Cl)cc1)S(C)(=O)=O	none
COC(=O)c1ccc(Cn2nnc3c(=O)[nH]c(C4CCN(S(=O)(=O)c5cc(C)ccc5C)CC4)nc32)cc1	none
CC(Oc1nc2c(c(=O)n(C)c(=O)n2C)n1C)C1CCCCC1 (stereo unspecified)	none (no result: KCNQ1 pot, hERG protect, KCNK9 inh, KCNQ1 block)
CCOC(=O)c1c(NC(=O)CSc2nc3cccnc3n2C)sc(C(C)=O)c1C	KCNK3 inh -10
Brc1ccccc1OCCCCn1cnc2ccccc21	KCNQ1 block 8
COc1cc(OC)cc(-c2nc3ccccc3c(=O)n2OC(=O)c2ccc(C)c(C)c2)c1	KCNQ1 block 7
COc1ccc(/C=N/NC(=O)c2nc(-c3ccccc3)cc(-c3ccccc3)n2)cc1	KCNK9 inh -7.13, KCNQ1 block 10
O=c1[nH]c(-c2ccc(Cl)cc2)cs1	none
COc1ccc(NC(=O)c2cccc(S(=O)(=O)N3CCOCC3)c2)cn1	KCNK9 inh -6.9
COc1cc(/C=C(\C#N)C(=O)c2c[nH]c3ccccc23)cc(OC)c1O	KCNQ1 block 7
O=S(=O)(CCNC1CC1)NC1CCCCC1	none (no result: KCNQ1 pot, hERG protect, KCNK9 inh, KCNQ1 block)
CC(Oc1ccc(C#N)cc1)C(=O)Nc1ccc(-n2cnnn2)cc1 (stereo unspecified)	none (no result: KCNQ1 pot, hERG protect, KCNK9 inh, KCNQ1 block)
CCn1c(=NC(=O)CSC(C)=O)sc2ccccc21	none
O=C(Nc1ccc(Cl)c(Cl)c1)C1=Cc2ccccc2OC1	KCNQ1 block 7
O=C(c1ccccc1)c1ccccc1N/C=C/c1nnnn1-c1ccccc1	none
Cc1ccc(S(=O)(=O)NCc2ccc(C(=O)NCCN(Cc3ccccc3)C(C)C)cc2)cc1	KCNQ1 block 6
O=C(NC(=S)Nc1ccccc1N1CCOCC1)c1ccccc1F	none
CCOc1ccccc1C(=O)NC(C)CCc1ccccc1 (stereo unspecified)	none
CC1CCC2(CC1)NC(=O)N(CC(=O)N1CCN(C(=O)c3cccs3)CC1)C2=O (stereo unspecified)	none (no result: KCNQ1 pot, hERG protect, KCNK9 inh, KCNQ1 block)
CC(=O)N(C(C)=O)N1C(=O)/C(=C/c2ccc(Cl)cc2)SC1=S	none
COc1cc(OC)cc(C(=O)NC(=S)N(Cc2ccccc2)C(C)C)c1	KCNQ1 pot 27, hERG protect 17
COc1ccccc1/C=C/C=N/n1c(-c2ccccc2)n[nH]c1=S	none
CCOC(=O)c1sc(NC(=O)C(CC)Sc2nnc3c4ccccc4n(C(C)C)c3n2)nc1C (stereo unspecified)	KCNK3 inh -10.9 (no result: KCNQ1 pot, hERG protect, KCNK9 inh, KCNQ1 block)
O=C(Nc1nccs1)c1ccc([N+](=O)[O-])cc1	none
Nc1nc(-c2cccnc2)nc(N2CCCCC2)n1	none
O=Cc1ccccc1-c1cn(CCCOCc2ccccc2)nn1	none
Nc1ncnc2c1cnn2-c1ccccc1	none
CCOc1ccc(Br)cc1S(=O)(=O)Nc1ccc(NC(=O)c2ccccc2C)cc1	KCNK9 inh -7.4
OCC1(Cc2cccc(Cl)c2)CCCN(Cc2ccc(F)c(F)c2)C1 (stereo unspecified)	none
O=c1c2ccc(Cl)cc2nc(-c2cccc(C(F)(F)F)c2)n1O	KCNQ1 pot 136, hERG protect 75
CCc1nc(NCC2CCCO2)c2oc3ccccc3c2n1 (stereo unspecified)	KCNK3 inh -28
CC1=C(C(=O)Nc2ccccc2)C(c2ccco2)NC(=S)N1 (stereo unspecified)	none
Cc1nn(C(C)C(=O)N/N=C/c2ccc(N(C)C)cc2)c(C)c1[N+](=O)[O-] (stereo unspecified)	KCNK9 inh -7.9
CC(CCc1ccccc1)NC(=O)COC(=O)c1cc(NS(=O)(=O)c2ccc(Cl)c([N+](=O)[O-])c2)ccc1O (stereo unspecified)	KCNQ1 block 6
Cc1nc(NCC2CCCO2)c2oc3ccccc3c2n1 (stereo unspecified)	none
CCN(Cc1ccncc1)Cc1cn(C)nc1-c1ccc(Oc2ccccc2)cc1	KCNQ1 block 6
COC(=O)c1ccc(N2CCCCC2)c(NS(=O)(=O)c2ccc(C)cc2)c1	none
CC1CCCN(c2ccc(C(=O)Nc3ccc4c(c3)OCO4)cc2[N+](=O)[O-])C1 (stereo unspecified)	KCNQ1 block 6
CCc1nc(Nc2ccc3c(c2)OCCO3)c2oc3ccccc3c2n1	KCNK9 inh -7.57
CCOC(=O)c1c(-c2ccccc2)csc1NC(=O)C(C)NCc1ccco1 (stereo unspecified)	KCNQ1 block 7
